# In ChEMBL document CHEMBL1134691, “3-Phenyl-5-acyloxymethyl-2H,5H-furan-2-ones: synthesis and biological activity of a novel group of potential antifungal drugs” (2001):
# Key:
# [1] = tested on: Lichtheimia corymbifera; experiment: In vitro inhibition of Absidia corymbifera 272 growth for 24 hours.; assay type: functional; conditions: Lichtheimia corymbifera, 24 h; read-out: MIC
# Outline: (§1)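 Filamentous isolates tested by microdilution per NCCLS M27-A in RPMI 1640 plus L-glutamine, buffered with 0.165 M MOPS to pH 7.0. Final inoculum 5 × 10^3 cfu/mL. Compounds in DMSO (final ≤2%), 2-fold series over 1000–0.24 µmol/L. Plates held at 35 °C and read visually after 24 and 48 h. MIC taken as 80% inhibition of control growth; determined twice in duplicate.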
# [2] = tested on: Lichtheimia corymbifera; experiment: In vitro inhibition of Absidia corymbifera 272 growth for 48 hours.; assay type: functional; conditions: Lichtheimia corymbifera, 48 h; read-out: MIC; outline: as §1
# [3] = tested on: Pichia kudriavzevii; experiment: Inhibition of Candida krusei ATCC 6258 growth for 24 hours in vitro.; assay type: functional; conditions: Pichia kudriavzevii, ATCC 6258, 24 h; read-out: MIC
# Outline: (§2)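 NCCLS M27-A broth microdilution in RPMI 1640 with L-glutamine and 0.165 M MOPS, pH 7.0. Isolates kept on Sabouraud dextrose agar. Inoculum 5 × 10^3 cfu/mL final. Compounds were diluted in DMSO (≤2% final) and tested in 2-fold dilutions of 1000–0.24 µmol/L. Incubation at 35 °C, OD540 read at 24 and 48 h. MIC = 80% growth inhibition versus control; assays run twice in duplicate.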
# [4] = tested on: Pichia kudriavzevii; experiment: Inhibition of Candida krusei ATCC 6258 growth for 48 hours in vitro.; assay type: functional; conditions: Pichia kudriavzevii, ATCC 6258, 48 h; read-out: MIC; outline: as §2
# [5] = tested on: Pichia kudriavzevii; experiment: Inhibition of Candida krusei E28 growth for 24 hours in vitro.; assay type: functional; conditions: Pichia kudriavzevii, 24 h; read-out: MIC; outline: as §2
# [6] = tested on: Pichia kudriavzevii; experiment: Inhibition of Candida krusei E28 growth for 48 hours in vitro.; assay type: functional; conditions: Pichia kudriavzevii, 48 h; read-out: MIC; outline: as §2
# [7] = tested on: Aspergillus fumigatus; experiment: Inhibition of Aspergillus fumigatus 231 growth for 48 hours in vitro.; assay type: functional; conditions: Aspergillus fumigatus, 48 h; read-out: MIC; outline: as §1
# [8] = tested on: Clavispora lusitaniae; experiment: Inhibition of Candida lusitaniae 2446/I growth for 24 hours in vitro.; assay type: functional; conditions: Clavispora lusitaniae, 24 h; read-out: MIC; outline: as §2
# [9] = tested on: Clavispora lusitaniae; experiment: Inhibition of Candida lusitaniae 2446/I growth for 48 hours in vitro.; assay type: functional; conditions: Clavispora lusitaniae, 48 h; read-out: MIC; outline: as §2
# [10] = tested on: Candida parapsilosis; experiment: Inhibition of Candida parapsilosis ATCC 22019 growth for 24 hours in vitro.; assay type: functional; conditions: Lodderomyces parapsilosis, ATCC 22019, 24 h; read-out: MIC; outline: as §2
# [11] = tested on: Candida parapsilosis; experiment: Inhibition of Candida parapsilosis ATCC 22019 growth for 48 hours in vitro.; assay type: functional; conditions: Lodderomyces parapsilosis, ATCC 22019, 48 h; read-out: MIC; outline: as §2
# [12] = tested on: Candida albicans; experiment: Inhibition of Candida albicans ATCC 44859 growth for 24 hours in vitro.; assay type: functional; conditions: Candida albicans, ATCC 44859, 24 h; read-out: MIC; outline: as §2
# [13] = tested on: Candida albicans; experiment: Inhibition of Candida albicans ATCC 44859 growth for 48 hours in vitro.; assay type: functional; conditions: Candida albicans, ATCC 44859, 48 h; read-out: MIC; outline: as §2
# [14] = tested on: Candida albicans; experiment: Inhibition of Candida albicans ATCC 90028 for 24 hours in vitro.; assay type: functional; conditions: Candida albicans, ATCC 90028, 24 h; read-out: MIC; outline: as §2
# [15] = tested on: Candida albicans; experiment: Inhibition of Candida albicans ATCC 90028 for 48 hours in vitro.; assay type: functional; conditions: Candida albicans, ATCC 90028, 48 h; read-out: MIC; outline: as §2
# [16] = tested on: Nakaseomyces glabratus; experiment: Inhibition of Candida glabrata 20/I growth for 24 hours in vitro.; assay type: functional; conditions: Nakaseomyces glabratus, 24 h; read-out: MIC; outline: as §2
# [17] = tested on: Nakaseomyces glabratus; experiment: Inhibition of Candida glabrata 20/I growth for 48 hours in vitro.; assay type: functional; conditions: Nakaseomyces glabratus, 48 h; read-out: MIC; outline: as §2
# [18] = tested on: Candida tropicalis; experiment: Inhibition of Candida tropicalis 156 growth for 24 hours in vitro.; assay type: functional; conditions: Candida tropicalis, 24 h; read-out: MIC; outline: as §2
# [19] = tested on: Trichosporon beigelii; experiment: Inhibition of Trichosporon beigelli 1188 for 24 hours in vitro.; assay type: functional; conditions: Trichosporon beigelii, 24 h; read-out: MIC
# Outline: (§3)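 Microdilution following NCCLS M27-A. Medium: RPMI 1640 with L-glutamine, 0.165 M MOPS, pH 7.0. Final inoculum 5 × 10^3 cfu/mL. Compounds dissolved in DMSO, final ≤2%, serially halved from 1000 to 0.24 µmol/L. Incubated at 35 °C and read at 24 and 48 h. MIC defined as 80% inhibition of control growth; run twice in duplicate.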
# [20] = tested on: Trichosporon beigelii; experiment: Inhibition of Trichosporon beigelli 1188 for 48 hours in vitro.; assay type: functional; conditions: Trichosporon beigelii, 48 h; read-out: MIC; outline: as §3
# [21] = Inhibition of Trichophyton mentagrophytes 445 growth for 72 hours in vitro.; assay type: functional, Arthroderma benhamiae; conditions: Trichophyton benhamiae, 72 h; read-out: MIC
# Outline: (§4)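 Dermatophyte grown in MOPS-buffered (0.165 M, pH 7.0) RPMI 1640 containing L-glutamine, in an M27-A microdilution format. Inoculum 5 × 10^3 cfu/mL final. Compounds from DMSO stocks (≤2% final), 2-fold dilutions 1000–0.24 µmol/L. Incubated at 35 °C, growth judged visually at 72 and 120 h. MIC endpoint is 80% inhibition relative to control; measured twice in duplicate.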
# [22] = Inhibition of Trichophyton mentagrophytes 445 growth for 120 hours in vitro.; assay type: functional, Arthroderma benhamiae; conditions: Trichophyton benhamiae, 120 h; read-out: MIC; outline: as §4
# [23] = tested on: Aspergillus fumigatus; experiment: Inhibition of Aspergillus fumigatus 231 growth for 24 hours in vitro.; assay type: functional; conditions: Aspergillus fumigatus, 24 h; read-out: MIC; outline: as §1
# [24] = tested on: Candida tropicalis; experiment: Inhibition of Candida tropicalis 156 growth for 48 hours in vitro.; assay type: functional; conditions: Candida tropicalis, 48 h; read-out: MIC; outline: as §2
SMILES,MIC [1] [µM],MIC [2] [µM],MIC [3] [µM],MIC [4] [µM],MIC [5] [µM],MIC [6] [µM],MIC [7] [µM],MIC [8] [µM],MIC [9] [µM],MIC [10] [µM],MIC [11] [µM],MIC [12] [µM],MIC [13] [µM],MIC [14] [µM],MIC [15] [µM],MIC [16] [µM],MIC [17] [µM],MIC [18] [µM],MIC [19] [µM],MIC [20] [µM],other results
CC(C)(C)C(=O)OCC1C=C(c2ccc(Br)cc2)C(=O)O1 (stereo not given),7.81,15.6,3.91,7.81,7.81,7.81,3.91,3.91,7.81,3.91,15.6,0.49,1.95,1.95,7.81,1.95,1.95,7.81,7.81,7.81,MIC [21]: 1.95 µM; MIC [22]: 3.91 µM; MIC [23]: 0.98 µM; MIC [24]: 7.81 µM
O=C1OC(CO)C=C1c1cccc(Cl)c1 (stereo not given),125,500,1000,> 1000,1000,> 1000,125,250,1000,500,1000,31.2,62.5,250,250,62.5,62.5,500,250,1000,MIC [21]: 15.6 µM; MIC [22]: 15.6 µM; MIC [23]: 31.2 µM; MIC [24]: > 1000 µM
CC(C)(C)C(=O)OCC1C=C(c2cccc(Cl)c2)C(=O)O1 (stereo not given),7.81,15.6,7.81,7.81,7.81,15.6,3.91,3.91,7.81,7.81,15.6,< 0.98,3.91,3.91,7.81,< 0.98,< 0.98,7.81,3.91,15.6,MIC [21]: 1.95 µM; MIC [22]: 1.95 µM; MIC [23]: < 0.98 µM; MIC [24]: 15.6 µM

# Continued, in another order:
MIC [1] [µM],MIC [2] [µM],MIC [3] [µM],MIC [4] [µM],MIC [5] [µM],MIC [6] [µM],MIC [7] [µM],MIC [8] [µM],MIC [9] [µM],MIC [10] [µM],MIC [11] [µM],MIC [12] [µM],MIC [13] [µM],MIC [14] [µM],MIC [15] [µM],MIC [16] [µM],MIC [17] [µM],MIC [18] [µM],MIC [19] [µM],MIC [20] [µM],SMILES,other results
3.91,7.81,3.91,7.81,7.81,7.81,3.91,3.91,7.81,7.81,7.81,0.98,3.91,3.91,7.81,< 0.98,0.98,7.81,3.91,15.6,CC(=O)OCC1C=C(c2cccc(Cl)c2)C(=O)O1 (stereo not given),MIC [21]: 1.95 µM; MIC [22]: 1.95 µM; MIC [23]: 1.95 µM; MIC [24]: 15.6 µM
15.6,31.2,3.91,7.81,3.91,7.81,3.91,1.95,3.91,1.95,3.91,0.12,1.95,1.95,3.91,0.98,0.98,1.95,1.95,7.81,O=C1OC(COC(=O)c2ccc(Cl)cc2)C=C1c1ccc(Cl)c(Cl)c1 (stereo not given),MIC [21]: 0.98 µM; MIC [22]: 0.98 µM; MIC [23]: 0.98 µM; MIC [24]: 3.91 µM
